Screening results as filed in PubChem.
STAT3 act = increases IL-6 driven STAT3 reporter signal; 190,000 compounds, 0.91% hits; U3A cells, IL-6 STAT3-luciferase reporter, luminescence; 100% = signal with IL-6 EC80 alone; AID 871; activation (% of control), % at 5.6 µM;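 active = activation above the screen-wide mean of compound activation plus 3 SD, cut at about 130% in these data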;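 also: 0% = background luminescence of wells with medium and substrate only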
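Test system: STAT3-luciferase reporter U3A cells; Detection: reporter luminescence signal; Times: 1 h compound pre-exposure, 6 h IL-6 stimulation, 37 °C; Benchmarks: IL-6-only high control; Also added: IL-6 stimulus at 33 ng/mL final.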
APP 5'UTR act = APP 5'UTR luciferase reporter activation; SH-SY5Y APP 5'UTR luciferase reporter, luminescence; zero percent = DMSO vehicle wells; activation, % at 2 µM; 190,000 compounds, 1% hits; AID 1276;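 active = activation above a set limit, based on mean plus 3 SD of controls, cut at about 140% in these data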
STAT1 activator = STAT1 signaling activation | NIH 3T3 STAT1-luciferase reporter, IFN-gamma, luminescence; 100% = IFN-gamma alone, no compound | 200,000 compounds, 2.6% hits | activation (% of control), % at 5.5 µM;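 active = activation above the screen-wide mean activation plus 3 SD, cut at about 130% in these data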;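 also: raw ratio to IFN-gamma control signal so 100% means no change and 0% no light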
STAT3 blocker = reduces IL-6 driven STAT3 reporter signal. U3A cells, IL-6 STAT3-luciferase reporter, luminescence; host cell line lacks STAT1. inhibition, % at 5.5 µM. 190,000 compounds, 0.89% hits. AID 862;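 active = inhibition above the mean inhibition across all screened compounds plus 3 SD, cut at about 44% in these data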;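 also: 0% = DMSO only wells and 100% = 100 µM nifuroxazide control wells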
NF-kB expr up = compounds increasing NF-kB expression in human neuronal cells; NF-kB reporter expression; active compounds read high; fold change at 12.5 µM; 190,000 compounds, 1.6% hits; AID 1239; in the data active = fold change above about 3.3
STAT1 blocker = STAT1 signaling inhibition; NIH 3T3 STAT1-luciferase reporter, IFN-gamma, luminescence; inhibition, % at 5.5 µM; 200,000 compounds, 0.35% hits;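 active = inhibition above a set limit, the mean inhibition across all tested compounds plus 3 SD, cut at about 34% in these data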;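 also: 0% = IFN-gamma with DMSO and 100% = IFN-gamma with 300 µM nifuroxazide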
Active calls of the source: *; . = not tested or not shown. Most compounds without a hit are left out; they make up all but 4.9% or so of the library.

SMILES	STAT3 act	APP 5'UTR act	STAT1 activator	STAT3 blocker	NF-kB expr up	STAT1 blocker
COc1ccc(NC(=S)Nc2ncccc2C)cc1OC	86.1	38.6	130.8*	22.5	1.87	-35.5
Cc1ccc(-c2nsc3c(N4CCC(C(N)=O)CC4)ncnc23)cc1	114.1	142.5*	103.8	-12.5	1.72	-2.7
Cc1nnc(N2CCOCC2)c2nn(-c3ccccc3)c(C)c12	90.5	-16.8	97.8	12.7	1.13	1.8
COc1ccc(NC(=O)Nc2cc(C)ccc2F)cc1	99.2	123.2	130.5*	6.5	2.57	-33.5
CCO[C@@H]1OC(C(=O)N2CCCCCCC2)=C[C@H](c2ccc3c(c2)OCO3)[C@H]1CCCO	.	11.2	103.7	.	1.3	-2.4
N#Cc1c(NCCN)nc(NCc2ccccc2)c2c1CCN(Cc1ccccc1)C2	103.4	5.8	91.2	-1.4	.	9.7
COc1cc(/C=N/Nc2nn3cnnc3c3ccccc23)ccc1O	51.4	2.9	66.7	57.5*	0.75	36.2*
N/C(Cc1nc(-c2ccc(Br)cc2)cs1)=N\O	104.7	11.8	115.1	5.5	1.7	-18.4
Cc1c(C(=O)Nc2ccc(Cl)cc2)c2ccccn2c1CCc1ccncc1	110.3	-1.4	88.6	-12.5	1.21	12.5
CC(=O)c1c(C)[nH]c(C(=O)COC(=O)CCCOc2ccccc2)c1C	97.3	-0.3	96.1	8.8	1.08	4.1
CC(C)(C)c1csc(NC(=O)c2cccs2)n1	100.9	122.4	130.2*	1.7	2.51	-32.8
Cc1ccccc1/C(N)=N/OC(=O)/C=C/c1ccccc1	100.2	86.3	122.9	-3.3	3.88*	-24.8
Cc1ncc([N+](=O)[O-])n1Cc1ccc(F)cc1	98.5	-2.9	92.0	10.0	1.15	8.7
C=CCn1c(SCC(=O)Nc2ccc3c(c2)OCO3)nnc1-c1ccccc1	93.8	3.7	92.7	11.2	1.59	8.1
O=C(CCC(=O)N1CCc2ccccc21)Nc1ccccc1	103.7	2.8	101.2	-4.2	1.15	-1.3
c1ccc(CCCNc2ncnc3nc[nH]c23)cc1	90.2	-3.4	96.6	11.3	1.12	0.8
COc1ccc(NC(=O)c2noc3c2CCC3)cc1	97.5	142.7*	138.6*	9.7	3.96*	-41.8
Cc1cc(C)c(NC(=O)C2CCN(c3cnccn3)CC2)c(C)c1	104.9	7.3	106.1	-4.4	0.85	-19.3
Cc1cccc(C2(c3cccc(C)c3)CC2C(=O)Nc2ccc([N+](=O)[O-])cc2O)c1 (stereo not given)	101.0	-15.2	100.7	-2.3	0.38	-0.8
O=C(/C=C\c1ccccc1[N+](=O)[O-])Nc1ccccc1	98.7	73.2	135.2*	7.0	1.41	-41.8
COCCn1c(C)cc(C(=O)CSc2nc3ccccc3c(=O)[nH]2)c1C	106.3	23.0	141.7*	-1.1	1.66	-45.6
CCOC(=O)N1CCN(C(=O)c2ccc3c(c2)sc2nc(-c4ccccc4)cn23)CC1	94.4	82.0	144.6*	10.2	0.44	-49.0
Cc1ccc(C2NC(=O)c3c(sc4c3CCN(C)C4)N2)s1 (stereo not given)	109.5	10.3	138.1*	-5.5	1.21	-41.9
Cc1ccc(/C=N/n2c(C)nnc2C)o1	101.0	17.9	107.3	-6.4	1.12	-8.0
COc1cc(C2C(C#N)=C(C)NC(C)=C2C#N)cc(OC)c1OC	104.0	-14.4	98.0	4.2	1.32	2.2
SMILES	STAT3 act	APP 5'UTR act	STAT1 activator	STAT3 blocker	NF-kB expr up	STAT1 blocker
CCCCOc1ccc(-c2nnc(-c3ccncc3)o2)cc1	99.2	76.8	111.7	5.3	1.43	-11.0
CN(C)S(=O)(=O)c1ccc(/C(O)=C2/C(=O)C(=O)N(Cc3cccnc3)C2c2cccs2)cc1 (stereo not given)	82.1	-18.9	107.3	25.1	.	-10.0
COC(=O)c1cnc(SCc2ccc(Cl)cc2)n1C	96.9	226.9*	116.6	6.2	1.77	-18.6
Cc1nc(SCC(=O)NNC(=O)c2cccs2)[nH]c(=O)c1C	102.7	25.8	107.5	0.3	0.93	-9.3
C/C(N)=C(/C#N)C(=O)CSc1nc2ccccc2c(=O)n1-c1ccc(C)c(Cl)c1	103.4	1.0	92.7	-3.2	1.19	8.1
CCN(CC)S(=O)(=O)c1ccc(NC(=O)COC(=O)c2ccc(-n3nc(C)cc3C)cc2)cc1	98.8	-8.6	96.9	1.5	1.28	-0.9
O=C(Nc1ccccc1)N1CCCC2CCCCC21 (stereo not given)	101.4	32.2	131.4*	3.4	1.97	-34.5
Cc1ccc(/C=N/n2cnc3sc(C)c(C)c3c2=O)o1	92.4	-1.0	121.4	9.3	1.43	-22.8
COCCN1Cc2c(sc(C)c2C)N(C(=O)c2ccccc2)C1	137.5*	51.7	109.3	-32.3	2.5	-10.2
O=C(c1ccccc1)c1cnc(Nc2ccc(Cl)c(Cl)c2)s1	85.7	3.7	106.9	19.7	1.38	-7.8
COc1ccc(Nc2n[nH]c(C)c2[N+](=O)[O-])cc1	104.2	35.4	120.9	-1.0	4.78*	-22.9
O=C1c2ccccc2C(=O)c2cc(S(=O)(=O)Nc3ccccc3)ccc21	100.5	-2.3	99.4	-2.3	0.7	0.8
COCCCn1nnnc1SCC(=O)Nc1ccc2c(c1)OCCO2	103.0	9.4	95.7	8.2	1.38	3.8
CC1(C)CC(=O)c2sc(NC(=O)c3ccccc3)nc2C1	91.7	170.5*	128.0	18.0	3.55*	-30.1
CCC(=O)/C=C1/Sc2ccccc2N1CC	86.3	-29.4	99.7	19.4	0.74	-0.8
COc1ccccc1NC(=O)c1cc2ccccc2o1	165.0*	45.8	153.6*	-73.1	2.44	-58.1
O=C(Nc1ccc2cn[nH]c2c1)c1ccccc1F	95.5	82.5	146.6*	4.0	1.04	-49.5
Cc1cccn2c(=O)c(C=NCCO)c(Nc3ccc(Cl)cc3)nc12	94.9	-4.7	103.3	8.1	1.15	-3.0
CC(C)C(=O)Nc1ccc(NC(=O)c2ccccc2Cl)nc1	110.6	32.9	132.4*	-10.2	1.91	-35.8
Cc1ccc(Nc2cc(-n3cccn3)ncn2)c(C)c1	103.3	127.5	141.3*	-3.7	3.47*	-45.1
CCN(CC)c1ccc(C(=O)n2cnc3ccccc32)cc1	110.1	23.5	129.6*	-5.1	3.13	-30.0
COc1cc(/C=C/c2cc(C(F)(F)F)[nH]c(=O)n2)cc(OC)c1OC	86.9	12.7	56.0	16.9	1.31	46.2*
CC(=O)OCc1nc2ccccc2s1	163.2*	17.3	134.6*	-74.6	1.3	-38.4
COc1ccc(NC(=O)c2ccc(N(C)S(C)(=O)=O)cc2)cc1OC	96.6	5.4	106.7	5.4	1.25	-5.4
CCC(=O)Nc1nc2ccc3nc(C)sc3c2s1	101.8	27.8	149.1*	6.6	3.47*	-54.2
Cc1c(NC(=S)NC(=O)c2sc3ccccc3c2Cl)cccc1C(=O)O	79.6	186.2*	120.9	25.4	3	-22.2
Cc1cc(C(=O)N/N=C/c2ccc3c(c2)OCO3)c(C)o1	98.8	21.4	112.8	4.8	1.72	-16.1
O=C1C(Nc2ccccc2)=C(NS(=O)(=O)c2ccccc2)C(=O)c2ccccc21	134.2*	-10.2	96.0	-35.2	0.86	4.4
